Results published in ChEMBL document CHEMBL4706573, “Synthesis and evaluation of thiophene based small molecules as potent inhibitors of Mycobacterium tuberculosis” (Eur J Med Chem, 2020).
In brackets after ≈: the same amount, converted by molar mass. Activity calls are given as the source filed them. No cut-off for these calls is given here.

Assays:
[1] = test system: Mycobacterium tuberculosis; test: Antimycobacterial activity against Mycobacterium tuberculosis H37Rv after 10 to 14 days; type: functional; settings: time 10-14 day
Method in brief: (§1)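 MIC99 determined in whole cells, tested in triplicate with INH as the positive control. Strains were wild-type, pMV306, pMV306-pks13 and INH-resistant mc2 497. Susceptibility was scored relative to the parental strain: S where the MIC99 was at most 2x the parental MIC99.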

[2] = test system: THP-1; test: Cytotoxicity against human THP-1 cells assessed as reduction in cell viability measured after 96 hrs by WST1 assay; type: cell-based; settings: thp-1, 96 h
Method in brief: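 THP-1 cells seeded at 20,000/well with 20 ng/ml PMA for 48 h. Cells then washed and rested 24 h in RPMI with 10% FBS. Drug dilutions in RPMI complete medium added in triplicate for 96 h. Viability read by WST-1 reagent after a 30 min incubation.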

[3] = test system: Mycobacterium tuberculosis; test: Antimycobacterial activity against early-logarithmic cultures of Mycobacterium tuberculosis H37Rv assessed as bacterial killing at 10 times MIC99 incubated for 7 days followed by 10-fold serial dilution and measured after 2 to 4 weeks; type: functional; settings: time 2-5 weeks
Method in brief: (§2)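 Early-logarithmic culture (OD600nm ~0.2) exposed to 10x MIC99 for 7 days. Bacteria then counted as CFU and compared with untreated samples. INH used as control.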

[4] = test system: Mycobacterium tuberculosis; test: Antimycobacterial activity against Mycobacterium tuberculosis infected in human THP-1 cells assessed as reduction in intracellular bacterial growth at 10 times MIC99 incubated for 4 days followed by 10-fold serial dilution and measured after 3 to 4 weeks relative to control; type: functional; settings: time 32 day
Method in brief: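 THP-1 cells infected and then washed twice with 1x PBS. Infected macrophages overlaid with RPMI containing drug for 4 days. Lysed on day 0 and day 4 with 1x PBST (0.1% Triton X-100). Tenfold serial dilutions plated on MB 7H11 agar, incubated at 37 °C for 3-4 weeks, then CFU counted. INH used as control.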

[5] = test system: Mycobacterium tuberculosis; test: Antimycobacterial activity against Mycobacterium tuberculosis expressing pMV306 after 10 to 14 days; type: functional, organism-based; settings: time 10-14 day; method in brief: as §1
[6] = test system: Mycobacterium tuberculosis; test: Antimycobacterial activity against Mycobacterium tuberculosis expressing pMV306-pks13 after 10 to 14 days; type: functional, organism-based; settings: time 10-14 day; method in brief: as §1
[7] = test system: Mycobacterium tuberculosis; test: Antimycobacterial activity against early-logarithmic cultures of Mycobacterium tuberculosis H37Rv assessed as reduction in bacterial load at 10 times MIC99 incubated for 7 days followed by 10-fold serial dilution and measured after 2 to 4 weeks; type: functional; settings: time 2-5 weeks; method in brief: as §2
[8] = test system: Mycobacterium tuberculosis; test: Antimycobacterial activity against Mycobacterium tuberculosis H37Rv assessed as FICI in presence of rifampicin by checkerboard assay; type: functional
Method in brief: (§3)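 Two-drug checkerboard: lead compound serially diluted twofold along one axis, cross-diluted twofold with a TB drug (RIF, INH, LEVO, BDQ or PA-824) to form combinations. FICI calculated for each combination.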

[9] = test system: Mycobacterium tuberculosis; test: Antimycobacterial activity against Mycobacterium tuberculosis H37Rv assessed as FICI in presence of isoniazid by checkerboard assay; type: functional; method in brief: as §3
[10] = test system: Mycobacterium tuberculosis; test: Antimycobacterial activity against Mycobacterium tuberculosis H37Rv assessed as FICI in presence of levofloxacin by checkerboard assay; type: functional; method in brief: as §3
[11] = test system: Mycobacterium tuberculosis; test: Antimycobacterial activity against Mycobacterium tuberculosis H37Rv assessed as FICI in presence of bedaquiline by checkerboard assay; type: functional; method in brief: as §3
[12] = test system: Mycobacterium tuberculosis; test: Antimycobacterial activity against Mycobacterium tuberculosis H37Rv assessed as FICI in presence of pretomanid by checkerboard assay; type: functional; method in brief: as §3
[13] = test system: Mycobacterium tuberculosis; test: Ratio of MIC99 for antimycobacterial activity against Mycobacterium tuberculosis H37Rv to MIC99 for antimycobacterial activity against Mycobacterium tuberculosis H37Rv in presence of bedaquiline; type: functional; method in brief: as §3
[14] = test system: Mycobacterium tuberculosis; test: Antimycobacterial activity against Mycobacterium tuberculosis H37Rv; type: functional
[15] = test system: Mycobacterium tuberculosis; test: Antimycobacterial activity against Mycobacterium tuberculosis H37Ra measured up to 7 days; type: functional; settings: 168 h, time day <=7
[16] = Inhibition of N-terminal His-tagged Mycobacterium tuberculosis PtpB expressed in Escherichia coli BL21 (DE3)-CodonPlus cells using DiFMUP as substrate measured after 45 mins by spectrofluorimetric method

Structure (SMILES) | MIC99 [1] | Activity [2] | further results
NNC(=O)c1ccncc1 [ISONIAZID] | 0.19 µM (≈ 0.0261 µg/mL) | > 50 µM | Activity [3]: >4 log10CFU; fold change (FC) [4]: 200; Activity [5]: Active; Activity [6]: Active
CCOC(=O)c1cc(-c2ccccc2)sc1NC(=O)c1ccc(C)cc1 | > 10 µM | > 50 µM | –
COC(=O)c1cc(-c2cc3ccccc3s2)sc1NC(=O)CCl | 0.78 µM (≈ 0.285 µg/mL) | > 50 µM | Activity [5]: Active; Activity [6]: Active
COC(=O)c1cc(-c2ccc(F)cc2)sc1NC(=O)N1CCCC1 | > 10 µM | > 50 µM | –
COC(=O)c1cc(-c2ccccc2)sc1NC(=O)CCl | 0.19 µM (≈ 0.0589 µg/mL) | > 50 µM | FC [7]: 10; fold change (FC) [4]: 5; fractional inhibitory concentration index (FICI) [8]: 0.625; fractional inhibitory concentration index (FICI) [9]: 0.562; fractional inhibitory concentration index (FICI) [10]: 0.562; fractional inhibitory concentration index (FICI) [11]: 0.25; fractional inhibitory concentration index (FICI) [12]: 0.625; Ratio [13]: 8; Activity [5]: Active; Activity [6]: Active
CCOC(=O)c1cc(-c2ccccc2)sc1NC(=O)c1ccc(F)cc1 | > 10 µM | > 50 µM | –
COC(=O)c1cc(-c2ccc(F)cc2)sc1NC(=O)N1CCCCC1 | > 10 µM | > 50 µM | –
CCOC(=O)c1cc(-c2ccccc2)sc1NC(=O)NC1CC1 | 1.56 µM (≈ 0.515 µg/mL) | > 50 µM | –
CCOC(=O)c1cc(-c2ccccc2)sc1NC(=O)NCc1ccccc1 | > 10 µM | > 50 µM | –
CCOC(=O)c1cc(-c2ccccc2)sc1NC(C)=O | > 10 µM | > 50 µM | –
CCOC(=O)c1cc(-c2ccccc2)sc1NC(=O)Nc1ccccc1 | > 10 µM | > 50 µM | –
CCOC(=O)c1c(NC(=O)c2c(F)c(F)c(F)c(F)c2F)sc2c1CCCCC2 | – | – | MIC [14]: 1 µM (≈ 0.433 µg/mL)
CCOC(=O)c1cc(-c2ccccc2)sc1NC(=O)Cc1ccccc1 | > 10 µM | > 50 µM | –
CCOC(=O)c1cc(-c2ccccc2)sc1NC(=O)c1ccccc1 | > 10 µM | > 50 µM | –
CCOC(=O)c1cc(-c2ccccc2)sc1N | > 10 µM | > 50 µM | –
CCN(CC)C(=O)Nc1sc(-c2ccc(F)cc2)cc1C(=O)OC | > 10 µM | > 50 µM | –
COc1ccc([C@@H](c2ccc(OCCN(C(C)C)C(C)C)cc2)c2cccs2)cc1 | – | – | MIC [15]: 3.12 µM (≈ 1.32 µg/mL)
CCOC(=O)c1cc(-c2ccccc2)sc1NC(=O)N1CCCCC1 | > 10 µM | > 50 µM | –
COC(=O)c1cc(-c2ccc(F)cc2)sc1NC(=O)NC(C)C | > 10 µM | > 50 µM | –
COC(=O)c1cc(-c2ccc(F)cc2)sc1NC(=O)NC1CC1 | > 10 µM | > 50 µM | –

Structure (SMILES) | MIC99 [1] | Activity [2] | further results
CCOC(=O)c1cc(-c2ccccc2)sc1NC(=O)N1CCCC1 | > 10 µM | > 50 µM | –
CCOC(=O)c1cc(-c2ccccc2)sc1NC(=O)c1ccc(C#N)cc1 | > 10 µM | > 50 µM | –
COC(=O)c1cc(-c2ccc(C(F)(F)F)cc2)sc1NC(=O)CCl | 0.39 µM (≈ 0.147 µg/mL) | > 50 µM | Activity [5]: Active; Activity [6]: Active
CCOC(=O)c1cc(-c2ccccc2)sc1NC(N)=O | > 10 µM | > 50 µM | –
CO[C@H]1/C=C/O[C@@]2(C)Oc3c(C)c(O)c4c(O)c(c(/C=N/N5CCN(C)CC5)c(O)c4c3C2=O)NC(=O)/C(C)=C\C=C\[C@H](C)[C@H](O)[C@@H](C)[C@@H](O)[C@@H](C)[C@H](OC(C)=O)[C@@H]1C [RIFAMPIN] | 0.007 µM (≈ 0.00576 µg/mL) | – | –
CCOC(=O)c1cc(-c2ccccc2)sc1NC(=O)c1cccnc1 | > 10 µM | > 50 µM | –
COC(=O)c1cc(-c2ccc(F)cc2)sc1NC(=O)CCl | 0.78 µM (≈ 0.256 µg/mL) | > 50 µM | Activity [5]: Active; Activity [6]: Active
CCOC(=O)c1cc(-c2ccccc2)sc1NC(=O)NC | > 10 µM | > 50 µM | –
O=C(O)C(=O)N(Cc1cccc(Cl)c1)Cc1ccc(S(=O)(=O)NCCC(c2ccccc2)c2ccccc2)s1 | – | – | IC50 [16]: 400 nM
CCOC(=O)c1cc(-c2ccccc2)sc1NC(=O)N1CCOCC1 | > 10 µM | > 50 µM | –
COC(=O)c1cc(-c2cccc(F)c2)sc1NC(=O)CCl | 0.19 µM (≈ 0.0623 µg/mL) | > 50 µM | Activity [5]: Active; Activity [6]: Active
CCOC(=O)c1cc(-c2ccccc2)sc1NC(=O)N(CC)CC | 3.12 µM (≈ 1.08 µg/mL) | > 50 µM | –
CCOC(=O)c1cc(-c2ccccc2)sc1NC(=O)CBr | 0.78 µM (≈ 0.287 µg/mL) | > 50 µM | Activity [5]: Active; Activity [6]: Active
CCOC(=O)c1c(NC(=O)c2c(F)c(F)c(F)c(F)c2F)sc(C(N)=O)c1C | – | – | MIC [14]: 0.5 µM (≈ 0.211 µg/mL)
CCOC(=O)c1cc(-c2ccccc2)sc1NC(=O)N(C)C | > 10 µM | > 50 µM | –
CCOC(=O)c1cc(-c2ccccc2)sc1NC(=O)NC(C)C | 1.56 µM (≈ 0.519 µg/mL) | > 50 µM | –
COC(=O)c1ccsc1NC(=O)CCl | 0.19 µM (≈ 0.0444 µg/mL) | > 50 µM | FC [7]: 10; fold change (FC) [4]: 2.5; fractional inhibitory concentration index (FICI) [8]: 0.75; fractional inhibitory concentration index (FICI) [9]: 0.75; fractional inhibitory concentration index (FICI) [10]: 0.562; fractional inhibitory concentration index (FICI) [11]: 0.5; fractional inhibitory concentration index (FICI) [12]: 1; Ratio [13]: 4; Activity [5]: Active; Activity [6]: Active
COC(=O)c1cc(-c2cc(F)cc(F)c2)sc1NC(=O)CCl | 0.78 µM (≈ 0.27 µg/mL) | > 50 µM | Activity [5]: Active; Activity [6]: Active
CCOC(=O)c1cc(-c2ccccc2)sc1NC(=O)N1CCN(C)CC1 | > 10 µM | > 50 µM | –
